Article PMC8864714 (Chemical Science, 2022)
Converted amounts (≈) assume the structure as drawn. Bridge positions count the residues as written; N and C are the ends. Square brackets hold non-standard residues; d marks the D form. I, II: the chains in the order shown. * marks the point of attachment. Ac6c = NC1(C(=O)O)CCCCC1; NHNH2 = NN*

What was measured:
[1] = tested on: panel of Gram-negative pathogens; assay: Antibacterial testing, statements in words; type: cell-based; conditions: Table S2
[2] = tested on: E. coli ATCC 25922; assay: MIC antibacterial assay; type: cell-based, Escherichia coli
[3] = tested on: K. pneumoniae ATCC 13883; assay: MIC antibacterial assay; type: cell-based, Klebsiella pneumoniae
[4] = tested on: A. baumannii ATCC 19606; assay: MIC antibacterial assay; type: cell-based, Acinetobacter baumannii; conditions: for MIC, A. baumannii 19606: 100% MHB, 90 min, 37 °C, twice in duplicate, mean ± SD
[5] = tested on: FADDI-KP028 (MDR); assay: MIC antibacterial assay; type: cell-based, K. pneumoniae
Procedure, shortened: (§1)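 Broth assay in 100% Mueller Hinton broth. Test compound was serially diluted from 250 to 4 μg ml−1 and mixed 1:1 by volume with a bacterial suspension of 2 × 10^6 cells per ml, then incubated 90 min at 37 °C. MIC was obtained by plotting maximal growth against concentration (Lambert and Pearson method). Run twice in duplicate; mean ± SD.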

[6] = tested on: FADDI-AB156 (colistin-resistant, rifampin-resistant & MDR, XDR); assay: MIC antibacterial assay; type: cell-based, A. baumannii; conditions: for MIC, FADDI-AB156: 100% MHB, 90 min, 37 °C, twice in duplicate, mean ± SD
Procedure, shortened: as §1

[7] = tested on: A. baumannii 19606; assay: Minimum bactericidal concentration; type: cell-based, Acinetobacter baumannii
[8] = tested on: A. baumannii culture; assay: Peptide stability in bacterial culture; type: in vitro ADME; conditions: 90 min incubation with A. baumannii culture
[9] = 100% MHB, 90 min, 37 °C, twice in duplicate, mean ± SD

Fc1c(F)c(F)c(-c2c(F)c(F)c(F)c(F)c2F)c(F)c1F [Decafluorobiphenyl]
antibacterial activity of the linkers alone [1]: no antibacterial activity

CNC(C)C1CCC(N)C(OC2C(N)CC(N)C(OC3OCC(C)(O)C(NC)C3O)C2O)O1 (centres unmarked) [Gentamicin]
MIC ([2]; Escherichia coli, ATCC25922, 1.5 h, read-out: MIC, E. coli 25922): 0.9 ± 0.1 µg/mL (≈ 1.88 µM) | MIC ([3]; Klebsiella pneumoniae, ATCC13883, 1.5 h, read-out: MIC, K. pneumoniae 13883): 0.1 ± 0.05 µg/mL (≈ 0.209 µM) | MIC ([4]; Acinetobacter baumannii, ATCC19606, 1.5 h, read-out: MIC, A. baumannii 19606): 2.7 ± 0.2 µg/mL (≈ 5.65 µM) | MIC ([5]; Klebsiella pneumoniae, 1.5 h, read-out: MIC, FADDI-KP028): > 250 µg/mL | MIC ([6]; Acinetobacter baumannii, 1.5 h, read-out: MIC, FADDI-AB156): > 250 µg/mL | MBC ([7]; Acinetobacter baumannii, 19606, read-out: Bactericidal MBC, A. baumannii 19606): 4.6 ± 0.3 µg/mL (≈ 9.63 µM)

Fc1c(F)c(F)c(F)c(F)c1F [Hexafluorobenzene]
antibacterial activity of the linkers alone [1]: no antibacterial activity

Colistin
MIC, A. baumannii 19606 [4]: 0.5 ± 0.04 (0.4) μg ml^−1 | MIC, FADDI-AB156 [6]: 12.6 ± 1.6 (10.9) μg ml^−1 | Bactericidal MBC, A. baumannii 19606 ([7]; CFU assay, twice in duplicate, mean ± SD): 0.8 ± 0.02 (0.7) μg ml^−1

I: H-[Ac6c]RPDKPRPYLPRPRPPRPVRC-NHNH2 / II: H-[Ac6c]RPDKPRPYLPRPRPPRPVRC-NHNH2 (disulfide I:21-II:21) [compound 2]
MIC, E. coli 25922 [2, 9]: 3.1 ± 0.1 (0.6) μg ml^−1 | MIC, K. pneumoniae 13883 [3, 9]: 5.1 ± 0.8 (1.0) μg ml^−1 | MIC, A. baumannii 19606 [4]: 30.8 ± 3.3 (5.9) μg ml^−1 | MIC, FADDI-KP028 [5, 9]: 111.3 ± 0.3 (21.5) μg ml^−1 | MIC, FADDI-AB156 [6]: 59.2 ± 0.2 (11.4) μg ml^−1 | peptide stability in A. baumannii culture (RP-HPLC trace) [8]: reduced
